Most compounds without a hit are left out; they make up all but 4.7% or so of the library.
ADAM17 inh = inhibits human ADAM17; inhibition, % at 6.95 µM; AID 720648; 370,000 tested, 0.83% active; recombinant ADAM17, EDANS/DABCYL FRET peptide cleavage;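 active = inhibition above the mean of compounds lying between control limits plus 3 SD, set per campaign, cut at about 8.5% in these data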;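 note: 0% = DMSO-only wells as the low control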
Target sequence (P78536 215-824 limits assumed): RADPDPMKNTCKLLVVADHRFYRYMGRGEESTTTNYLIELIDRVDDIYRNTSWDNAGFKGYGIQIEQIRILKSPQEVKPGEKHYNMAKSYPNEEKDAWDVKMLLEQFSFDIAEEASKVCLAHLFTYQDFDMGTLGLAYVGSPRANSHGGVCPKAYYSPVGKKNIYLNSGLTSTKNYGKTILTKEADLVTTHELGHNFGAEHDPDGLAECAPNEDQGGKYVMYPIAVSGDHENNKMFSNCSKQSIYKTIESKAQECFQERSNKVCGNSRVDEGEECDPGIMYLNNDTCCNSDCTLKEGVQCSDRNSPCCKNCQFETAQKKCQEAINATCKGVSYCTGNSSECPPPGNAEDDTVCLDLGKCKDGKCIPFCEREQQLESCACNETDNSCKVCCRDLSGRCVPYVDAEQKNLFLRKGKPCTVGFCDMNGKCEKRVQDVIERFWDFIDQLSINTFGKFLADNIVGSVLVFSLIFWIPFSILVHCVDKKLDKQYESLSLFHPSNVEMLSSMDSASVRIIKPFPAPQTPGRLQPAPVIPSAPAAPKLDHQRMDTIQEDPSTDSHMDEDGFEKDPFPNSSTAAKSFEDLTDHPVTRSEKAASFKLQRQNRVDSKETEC
GRIN3A LBD mod = NR3A (human) ligand-binding domain modulation | NR3A LBD differential scanning fluorimetry, Tm shift; 0% = protein alone, 100% = glycine-bound protein | Tm shift relative to glycine control, % at 25 µM | 340,000 tested, 2.5% active;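 active = melting temperature shift of at least 10% of the positive control shift, at one fixed dose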
MT1-MMP act inh = blocks activation of human MT1-MMP; HT1080 RFP-PRO-GFP cells, GFP/RFP ratio fluorescence, overnight; percent of plate control window, DMSO zero; P50281; GFP/RFP ratio change, % at 20 µM; 360,000 tested, 0.061% active;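 active = GFP/RFP ratio change of at least 30% with cell ATP level not reduced by more than half and red fluorescence within 50% of control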
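Test system: HT1080 cells expressing an RFP-PRO-GFP fluorescent reporter construct / Compound dosing: single-point 20 µM compound, 1% DMSO / Schedule: cells overnight before dosing, compound overnight, 37 °C, 5% CO2 / Evaluation: GFP/RFP fluorescence ratio / Control set: DMSO and RFP-L50D-GFP cell wells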
MPTP inh = blocks calcium-induced mitochondrial swelling | 360,000 tested, 1.4% active | inhibition, % at 10 µM | isolated mouse mitochondria, Ca2+ swelling absorbance, 30 min;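 active = inhibition of 50% or more, scaled per plate between neutral and stimulator controls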;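 note: 0% = DMSO wells given calcium and 100% = 1 mM EGTA wells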
ADAM10 inh = inhibitors of human ADAM10; 370,000 tested, 0.62% active; inhibition, % at 7 µM; O14672; recombinant ADAM10, EDANS/DABCYL FRET peptide cleavage, 3 h;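 active = inhibition above a per-campaign cutoff equal to the mean of compounds falling between control-based bounds plus 3 SD, cut at about 20% in these data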;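 note: 0% = DMSO wells while the 100% control is not disclosed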
SKN-1 inh = blocks SKN-1 activity in C. elegans; inhibition, % at 21.8 µM; C. elegans VP596 Pgst-4::GFP/RFP ratio, acrylamide-induced, 24 h; 360,000 tested, 0.49% active;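 active = interference check ratio from 0.5 to 1.5 plus GFP to RFP signal ratio inhibition reaching or exceeding a fixed threshold, cut at about 30% in these data, passing the limit was not always enough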
Starred values were filed as active, the others as inactive; nt = no result shown.

SMILES	ADAM17 inh	GRIN3A LBD mod	MT1-MMP act inh	MPTP inh	ADAM10 inh	SKN-1 inh
Cc1ccc(NC(=O)Nc2ccno2)cc1	-1.4	0.3	4.3	7.5	-1.2	-1.1
COc1ccc(/C=N/Nc2nonc2N)cc1	-0.5	17.3*	-0.5	-0.4	-0.9	1.8
COc1ccc(C(O)(CCC(C)C)C(CN2CCOCC2)c2ccc(Cl)cc2)cc1 (stereo not drawn)	6.3	16.3*	-19.7	0.8	13.7	-13.9
Cc1ccn(CC(=O)N2CCCC(N3CCN(c4cccc(Cl)c4)CC3)C2)n1 (stereo not drawn)	-5.6	0.5	0.1	-0.1	-8.1	-2.8
C(=Cc1c[nH]c2ccccc12)c1nccc2ccccc12	-8.0	-8.0	-72.7	1.0	-48.5	48.4*
COc1ccc(-c2cc(C(=O)NN=Cc3ccc(O)c(OC)c3)[nH]n2)cc1	-0.6	nt	nt	nt	-9.8	nt
C/C(=N/NS(=O)(=O)c1ccc(C)c(C)c1)c1c[nH]c2ccccc12	-3.5	38.4*	2.7	2.4	-2.4	22.2
O=C(Nc1cc(C(F)(F)F)ccc1Cl)c1ccc(NC(=O)C(F)(F)F)cc1	-3.3	28.5*	-4.1	7.2	-6.3	3.5
O=C1C2C3C=CC(c4ccccc4)(C2C(=O)N1c1cccc(Cl)c1)C1C(=O)N(c2cccc(Cl)c2)C(=O)C31 (stereo not drawn)	0.9	22.5*	-2.2	0.1	1.2	-0.1
O=C(O)c1cc(-c2c[nH]c3ccccc23)nc2ccc3ccccc3c12	-52.4	10.9*	-0.7	0.3	-185.4	11.4
CCCCCNC(=O)C1CC=CCC1C(=O)O (stereo not drawn)	-2.6	11.6*	-10.8	-0.6	1.4	10.7
CC(C)(C)OC(=O)NCCCC[C@H](NC(=O)c1nc[nH]c1C(=O)N[C@@H](CCCCNC(=O)OC(C)(C)C)C(=O)OC(C)(C)C)C(=O)OC(C)(C)C	0.2	-2.1	-15.7	-0.2	11.4	8.9
COc1ccc(-c2c(C)cc3oc(=O)cc(-c4ccccc4)c3c2C)cc1	-4.6	15.4*	-2.8	1.9	-8.6	-11.7
Cc1ccc2[nH]c(-c3cccc(N)c3)cc2c1	-5.8	30.6*	0.2	1.6	-2.7	9.5
Cc1cc(=O)nc2c3ccccc3n(CC(=O)NC(C)c3ccc4c(c3)OCCO4)n12 (stereo not drawn)	-0.8	13.4*	-4.6	-1.4	-3.7	15.1
C(=Cc1c[nH]c2ccccc12)c1ccc2ccccc2n1	-18.8	21.8*	-98.1	2.3	-46.3	72.0
OC(CNCc1ccc(F)cc1)(c1ccc(F)cc1)c1ccc(F)cc1	1.6	3.8	-2.2	6.7	5.9	9.3
c1ccc(Cc2nn3c(COc4ccccc4)nnc3s2)cc1	-2.9	-1.4	-4.4	-1.4	4.6	5.1
CC1(C)C(=O)N(c2ccccc2F)C(=O)c2ccccc21	-3.2	0.9	-1.9	-1.3	-1.1	1.3
CCCCNc1nnc(SCC(=O)N2CCN(S(=O)(=O)c3ccc4ccccc4c3)CC2)s1	2.4	-1.8	5.3	2.3	5.7	18.6
Oc1ccc(N=Nc2n[nH]c(-c3ccc(Br)cc3)n2)cc1	4.3	26.9*	1.3	2.0	2.2	-0.3
COc1cccc(CN(C)C(=O)/C=C/c2ccc(S(=O)(=O)N3CCCCCC3)cc2)c1	-5.2	24.4*	2.6	0.4	1.1	7.7
COC(=O)[C@]12C[C@H](CC(=O)N3CCC(c4ccccc4)CC3)C(=O)N(Cc3ccc(Cl)cc3Cl)C1=C[C@H](C(C)C)O[C@@H]2C1CC1	-5.9	nt	nt	nt	-8.3	nt
O=C(/C=C/c1ccc(Cl)cc1)NC(=S)Nc1ccc(C(=O)O)cc1	2.2	-9.4	-4.0	0.5	5.1	15.6
Cc1ccc(C(=O)O/N=C(\N)c2cccc([N+](=O)[O-])c2)cc1	-6.9	12.9*	0.3	0.4	-6.3	5.9
SMILES	ADAM17 inh	GRIN3A LBD mod	MT1-MMP act inh	MPTP inh	ADAM10 inh	SKN-1 inh
CCOc1ccccc1C(=O)N[C@H](C(=O)OCc1cc(=O)oc2cc(C)ccc12)C(C)C	3.0	14.8*	nt	-11.6	-2.9	-3.4
COc1ccc(S(=O)(=O)N2CCOC2CNC(=O)C(=O)NCCc2ccccc2)cc1 (stereo not drawn)	-4.9	-1.5	0.0	-0.9	-10.0	1.6
COc1ccccc1Nc1nc(-c2ccc([N+](=O)[O-])cc2)nc2ccccc12	-5.6	39.4*	3.8	3.4	-2.4	-10.9
COc1ccc(-c2cc(C3CCN(c4cc(Cl)nc(N)n4)CC3)[nH]n2)cc1	6.6	-14.2	-6.0	31.1	17.4	14.3
Cc1oc(-c2ccc(-c3ccccc3)cc2)nc1CN(C)C1CCOC1 (stereo not drawn)	-6.5	-1.2	1.5	0.9	-3.5	65.1*
Cc1ccc(-c2c(C(=O)N/N=C/c3cccc(Cl)c3)nnn2-c2nonc2N)cc1	2.1	15.3*	-0.9	-1.5	2.5	0.2
CCC(=O)NC(Nc1nc(C)cs1)(C(=O)OC)C(F)(F)F (stereo not drawn)	0.2	0.9	0.5	0.1	7.3	-16.2
COc1ccc(-c2cc(=O)c3c(O)c(OC)c(O)cc3o2)cc1	-3.1	12.3*	8.7	-1.5	-18.2	3.6
COc1ccccc1N1CCN(C(=O)c2cc3sccc3n2C)CC1	0.2	-1.6	0.3	-0.9	6.9	3.2
COC(=O)c1cc(S(=O)(=O)N(C)Cc2ccco2)c[nH]1	-1.0	-3.0	3.4	1.5	-2.9	11.3
Cc1ccccc1NC(=O)COC(=O)c1ccc(CSc2ccc(Cl)cc2)cc1	-3.4	11.9*	-3.6	3.0	-4.6	-1.6
Fc1ccc(-n2nnc(-c3cccnc3Cl)n2)cc1	-2.3	-0.6	-2.0	-0.4	1.3	67.8*
O=C(CSc1nnc(CNc2ccc(F)cc2)n1Cc1ccco1)NC1CC1	-2.1	4.5	-10.5	1.5	-17.0	46.4*
N#C/C(=C\c1ccc(-c2nc3ccccc3s2)o1)C(N)=O	-28.1	-1.2	-21.0	2.5	-63.5	1.1
Fc1ccc(-c2csc(Nc3ccccn3)n2)c(F)c1	6.6	31.9*	-1.2	1.5	9.8	60.1*
COc1cc(NC(=O)COC(=O)/C=C/c2ccc(Cl)cc2Cl)cc(OC)c1	2.9	14.1*	0.2	2.7	-0.6	5.1
CC(C)Nc1ccccc1	nt	-1.4	4.0	-0.4	nt	4.7
O=S(=O)(Nc1ncccn1)c1ccc(NC(=S)Nc2ccccc2)cc1	0.8	0.3	1.0	-1.1	-1.4	-7.9
O=C(CSCc1ccc(Cl)cc1)Nc1cccc(C(=O)Nc2ccccc2C(=O)O)c1	-0.6	10.1*	-1.7	1.1	-1.3	-21.0
CCOc1ccc(OCCCCNC(C)(C)C)cc1	4.2	-1.2	-1.9	0.2	-2.5	-9.7
